CHOP inh: CHOP inhibition in unfolded protein response; CHO-K1 CHOP-promoter luciferase, tunicamycin-induced, 15-18 h; inhibition, % at 10 µM; 220,000 tested, 3.8% active; AID 2732;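 active means compounds that reduced the stress-induced luciferase reporter signal by more than about 70% of percent inhibition, limit read from the data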;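 further: 0% = tunicamycin plus vehicle and 100% = wells without tunicamycin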
UPR CHOP act: activators of apoptotic arm of unfolded protein response (CHOP); CHO-CHOP luciferase reporter, UPR activation, luminescence; percent of tunicamycin response over DMSO baseline; activation, % at 10 µM; 330,000 tested, 0.34% active; AID 449763;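 active means at 10 µM dose, activation of 40% or more, normalized to positive control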;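 further: 100% = tunicamycin at 10 µg/mL and 0% = DMSO alone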
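System: CHO-CHOP luciferase reporter cell line; amount: 500 cells/well; buffer or medium: F12 medium containing 10% fetal bovine serum; incubation: 6 h compound exposure at 37 °C after overnight seeding; measured by: luciferase luminescence after 10 min with Steady-Glo reagent; evaluation: % reporter activation, DMSO baseline versus tunicamycin full activation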
XBP1 UPR activ: activators of adaptive arm of unfolded protein response (XBP1); CHO-XBP1 luciferase reporter, IRE1-XBP1 UPR activation, luminescence; percent of tunicamycin response, DMSO as zero; 330,000 tested, 0.33% active; activation, % at 20 µM;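 active means versus positive control, 20 µM dose yields 30% or more activation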;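 further: 100% = tunicamycin at 10 µg/mL and 0% = DMSO only wells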
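Assay system: IRE1-XBP1 luciferase reporter CHO line. Input: 1000 cells/well. Buffer or medium: F12 with 10% serum. Doses: 20 µM, 1% DMSO. Times: overnight seeding at 37 °C, 6 h compound treatment at 37 °C. Technique: Steady-Glo luciferase glow luminescence, 10 min after reagent addition.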
TLR4 MyD88 comp: TLR4-MyD88 interaction inhibition in cells | O00206+Q99836 | HeLa CL3-4 TLR4/MyD88 BLA complementation, FRET ratio | inhibition, % at 8.4 µM | 200,000 tested, 0.18% active | AID 861; in the data active means inhibition above about 25%;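 further: 0% = vehicle and 100% = reference inhibitor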
NOD2-RIPK2 inh: inhibitors of human NOD2-RIPK2 interaction; inhibition, % at 4.98 µM; 360,000 tested, 0.38% active; O43353; CHO BLA complementation NOD2-RIPK2, CCF4 ratio; AID 624267; in the data active means inhibition above about 21%;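 further: 0% = vehicle only and 100% = reference blocker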
TLR9-MyD88 block: inhibitors of human TLR9-MyD88 binding. Q9NR96+Q99836. CHO BLA complementation TLR9-MyD88, CCF4 FRET ratio. inhibition, % at 4.98 µM. 340,000 tested, 0.21% active. AID 504734;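 active means inhibition above the mean over all tested compounds plus 3 SD, cut at about 21% in these data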;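 further: 0% = DMSO only wells and 100% = clavulanate BLA inhibitor control wells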
* = called active by the depositor; x = not tested or not shown. Only a selection was taken, and hits are over-represented in it overall.

SMILES	CHOP inh	UPR CHOP act	XBP1 UPR activ	TLR4 MyD88 comp	NOD2-RIPK2 inh	TLR9-MyD88 block
CCc1ccc2[nH]c(=O)c(CN(Cc3ccccc3OC)Cc3nnnn3Cc3ccco3)cc2c1	74*	7	0	-5	-11	-7
CCOC(=O)c1sc(/N=C/c2ccc(O)cc2O)cc1C	94*	10	5	-11	-2	0
CCOC(=O)c1cnc2c(OC)cccc2c1N1CCN(c2ccccc2OC)CC1	31	3	0	9	7	9
OC(CON=C1c2ccccc2-c2ccccc21)CN1CCNCC1 (stereo not given)	1	1	4	-4	-5	2
Cc1ccc(OCC(=O)O/N=C(\N)Cc2ccc(Cl)cc2)cc1	77*	-1	2	4	-1	3
Cc1ccc(Nc2c(-c3ccccn3)nc3ccc(C)cn23)cc1	80*	19	9	12	0	-3
c1ccc(-c2csc(Nc3ccc4c(c3)OCCO4)n2)cc1	90*	3	0	-12	-2	5
O=C(O)c1ccccc1Nc1cc(Cl)c2nonc2c1[N+](=O)[O-]	x	1	0	x	-11	-15
COC(=O)c1ccc(C(=O)OC)c(NC(=O)c2cccnc2)c1	x	0	-5	x	-1	4
Cc1ccc(-c2nn3c(C)nnc3s2)cc1NC(=O)c1ccc(-c2cccc(Cl)c2)o1	50	2	-1	-8	-15	8
COc1cc(NC(=O)c2cccnc2)ccc1-c1cc2ccccc2oc1=O	77*	2	-2	3	x	x
COc1cc(/C=C/C(=O)OCC(=O)NCC2CCCCC2)ccc1O	x	1	-1	x	-2	5
COc1cccc(Cn2c(Oc3cccc(C)c3)nc3c2c(=O)n(C)c(=O)n3C)c1	79*	2	3	-12	-2	-15
Cc1cccc(NC(=O)c2c(F)c(F)c(F)c(F)c2F)c1	40	1	-1	-5	-6	-2
OC(c1cccc(Cl)c1)c1nc(-c2ccoc2)cs1 (stereo not given)	x	x	x	x	-2	x
Cc1ccc(-c2nc(N)s[n+]2-c2ccccc2)cc1	23	x	x	-7	-5	-1
O=C(NCCc1ccc(Cl)cc1)c1cc(S(=O)(=O)N2CCCC2)ccc1F	x	x	x	x	1	10
COc1cc(/C=C2\SC(=O)N(CC(=O)Nc3ccccc3F)C2=O)cc(Cl)c1O	x	4	-4	x	-4	4
CN(C)C(=O)COc1ccc2ccc(=O)oc2c1	23	0	1	-7	12	1
Nc1cc(-c2ccc(Br)cc2)nc2cc(-c3ccccc3)nn12	82*	2	-1	14	-4	-9
COc1ccc2nc(/N=C(\N)NC(=O)N3c4ccccc4Sc4ccccc43)nc(C)c2c1	77*	2	2	2	-2	-17
O=c1[nH]c(NNC(=S)NCc2ccccc2)nc2c1C1(CCCCC1)Cc1ccccc1-2	87*	-2	-2	0	0	4
N#CC(C#N)=C/C(C#N)=C(/N)N1CCN(c2ccc(Cl)cc2)CC1	80*	3	0	-3	8	5
Cc1nc(SCC(=O)Nc2ccccc2C(F)(F)F)c(C#N)c(C)c1CC(=O)c1ccc(Br)cc1	88*	-1	33*	-3	x	x
Cc1cc(=O)[nH]c(Nc2ccc(C(=O)OC(C)C)cc2)n1	70*	1	2	2	0	-12
Cc1cccc(Nc2nc3c(s2)CCCC3)c1	2	x	x	-22	-5	3
CCCCNC(=O)CSc1nc2ccccc2n1S(=O)(=O)c1ccc(Cl)cc1	75*	2	1	-3	-6	-7
